# An excerpt weighted towards active compounds, which were near 2.3% of everything screened.
# TRPC4 block – blocks the mouse TRPC4 cation channel; Q9QUQ5; HEK293 TRPC4beta/mu-opioid, DAMGO-evoked Fluo4 calcium flux; hits give low values; B-score at 10 µM; hit rate 0.39% among 300,000;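 active = B-score over 3 SD under the library average, no early fluorescence shift, positive overall ratio signal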
#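 Material: HEK293 cells with stable TRPC4beta plus mu-opioid receptor expression / Probe or stimulus: DAMGO in two steps, submaximal then maximal / Compound: single concentration per test compound / Technique: kinetic Fluo4 fluorescence imaging of calcium influx / Read-out: per-well B score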
# TRPC6 inh – inhibitors of mouse TRPC6 channel | hit rate 1.1% among 310,000 | B-score at 10 µM | HEK293-TRPC6, membrane potential dye, ACh-evoked depolarization; hits give low values;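 active = B-score under library mean minus 3 SD, initial fluorescence not abnormally high, positive integrated signal ratio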;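 also: B-score derived from integrated fluorescence ratio over the kinetic read; more negative B-score means stronger inhibition of depolarization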
# TRPC4 act – TRPC4 (mouse) channel activation. hit rate 0.49% among 310,000. HEK293 TRPC4beta/mu-opioid, Fluo4 calcium fluorescence; hits give high values. Q9QUQ5. B-score at 10 µM. AID 2237;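 active = B-score above 5 SD of library B-scores, and initial fluorescence ratio not above library mean plus 5 SD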;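 also: positive B-score marks a calcium rise read as TRPC4 activation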
#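 Technique: kinetic Fluo4 calcium fluorescence; Test system: TRPC4beta and mu-opioid receptor HEK293 stable cells; Measure: B-scored integrated calcium fluorescence ratio; Benchmarks: low control buffer alone, high control maximal DAMGO; Schedule: 45 min room-temperature Fluo4 loading, 110 s read.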
# TRPC4 potent – allosterically enhances the mouse TRPC4 cation channel. Q9QUQ5. B-score at 10 µM. HEK293 TRPC4beta/mu-opioid, DAMGO EC20, Fluo-4 Ca2+ flux; hits give high values. hit rate 0.42% among 310,000;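 active = B-score of calcium response area above 5 SD of library B-scores, with initial fluorescence ratio within 5 SD of library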
# TRPC6 act – activates the mouse TRPC6 cation channel | Q61143 | HEK293-TRPC6 membrane potential dye fluorescence; hits give high values | B-score at 10 µM | hit rate 0.13% among 310,000 | AID 2550;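 active = B-score of the integrated fluorescence ratio above library mean plus 3 SD, and starting fluorescence ratio within library mean plus 5 SD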;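 also: higher score means more depolarization so channel activation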
# TRPC4 spec 2 – second check of whether TRPC6 inhibitors also affect mouse TRPC4 | AID 2776 | hit rate 42% among 920 | shares compounds with TRPC6 inh | HEK293 TRPC4/MOR, membrane potential dye fluorescence; channel activated by saturating DAMGO dose | inhibition, % at 10 µM;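 active = compounds whose fluorescence signal differed from control wells by over 3 SD, either direction, in both duplicate plates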
# TRPC4 spec – mouse TRPC4 off-target activity of TRPC6 inhibitors; hit rate 61% among 920; shares compounds with TRPC6 inh; activity change, negative = inhibition, % at 10 µM; HEK293 TRPC4/mu-opioid, membrane potential fluorescence;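 active = rise or fall in signal beyond 3 SD of buffer-only wells in both replicate plates, either sign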;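 also: integrated kinetic ratio of fluorescence range over baseline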
# HEK293 MPD ctr 2-1 – second check of TRPC6 inhibitor effects in parental HEK293 cells; shares compounds with TRPC6 inh; parental HEK293 membrane potential dye fluorescence; maximal acetylcholine challenge after compound addition; signal change vs control, % at 10 µM; hit rate 31% among 920;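 active = membrane potential signal moving either way by over 3 SD of the maximum-effect control, in both duplicate plates, meaning non-specific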
# HEK293 MPD ctr-1 – parental HEK293 nonspecific activity of TRPC6 inhibitors. shares compounds with TRPC6 inh. parental HEK293 membrane potential dye fluorescence. membrane potential signal change, % at 10 µM. hit rate 60% among 920. AID 2780;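 active = membrane potential signal shifting up or down by more than 3 SD of buffer-only wells, on both duplicate plates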
# HEK293 MPD ctr-2 – checks TRPC6 modulator effects in parental HEK293 cells; membrane potential dye fluorescence; hit rate 51% among 2,400; shares compounds with TRPC6 inh; membrane potential signal change, % at 10 µM; AID 488924;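 active = membrane potential signal moves up or down beyond 5 SD from buffer-only wells, on both duplicate plates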
# HEK293 MPD ctr 2-2 – second counter-screen for TRPC6 modulators: effect in parental HEK293 cells. inhibition, % at 10 µM. shares compounds with TRPC6 inh. AID 488926. membrane potential dye fluorescence; after compound, maximal acetylcholine stimulation. hit rate 14% among 2,400;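 active = membrane potential signal drops by more than 5 SD from the mean control signal, in both duplicate plates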
# TRPC4/MOR mod – selectivity of TRPC6 modulators against mouse TRPC4 | HEK293 TRPC4/mu-opioid, membrane potential fluorescence | shares compounds with TRPC6 inh | percent change from control (negative = decrease, positive = increase), % at 10 µM | hit rate 69% among 2,400 | AID 488927;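 active = membrane potential signal moved up or down beyond 5 SD of buffer control wells, in both duplicate plates, actives on both sides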
# TRPC4/MOR inh 2 – mouse TRPC4 off-target activity of TRPC6 modulators, second screen | shares compounds with TRPC6 inh | HEK293 TRPC4/mu-opioid, membrane potential dye fluorescence; stimulated with maximal-effect DAMGO | inhibition, % at 10 µM | hit rate 55% among 2,400;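 active = drop in membrane potential signal beyond 5 SD of the control wells in both duplicate plates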;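 also: TRPC4 counter screen for TRPC6 hits run under conditions tuned for TRPC6 not TRPC4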
# TRPC6 block conf – confirmation of mouse TRPC6 inhibitors. AID 488960. HEK293-TRPC6, membrane potential dye, ACh-evoked depolarization. inhibition, % at 10 µM. hit rate 43% among 3,300. shares compounds with TRPC6 inh;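 active = fluorescence ratio falls more than 5 SD below the full-stimulation control mean, in both duplicate runs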;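 also: integrated fluorescence ratio of peak minus minimum over baseline after agonist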
# TRPC6 act confirm – mouse TRPC6 activator confirmation. hit rate 11% among 2,800. shares compounds with TRPC6 inh. activation, % at 10 µM. HEK293-TRPC6 membrane potential dye fluorescence, FDSS;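 active = ratio signal rise beyond 5 SD above unstimulated control wells' mean, seen in both duplicate runs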
# A number is an active result; i = inactive; nt = no result given.
SMILES,TRPC4 block,TRPC6 inh,TRPC4 act,TRPC4 potent,TRPC6 act,HEK293 MPD ctr-2,HEK293 MPD ctr 2-2,TRPC4/MOR mod,TRPC4/MOR inh 2,TRPC6 block conf,TRPC6 act confirm,others
CCN(CC)CCCNc1nc2ccccc2c2nc(-c3ccncc3)nn12,i,-7.2,i,i,i,nt,nt,nt,nt,69%,i,TRPC4 spec 2=61%;TRPC4 spec=-23%;HEK293 MPD ctr 2-1=-0.5%;HEK293 MPD ctr-1=-316%
O=C(CSC1=NS(=O)(=O)c2cc(Cl)ccc2N1)c1ccc(Cl)cc1,i,i,i,i,i,nt,nt,nt,nt,nt,nt,
COc1ccc(OC)c2sc(N(CCN(C)C)C(=O)c3cc(Cl)sc3Cl)nc12,i,-5.46,102,i,i,i,i,-42.5%,80.0%,i,i,
OCCNc1nc(Nc2ccc(Br)cc2)nc2ccccc12,i,-7,i,i,i,nt,nt,nt,nt,i,i,TRPC4 spec 2=46%;TRPC4 spec=-20%;HEK293 MPD ctr 2-1=i;HEK293 MPD ctr-1=-181%
CCOC(=O)c1cnc2c(Cl)cccc2c1NCCCN1CCOCC1,i,-6.34,i,i,i,-187.0%,i,-30.5%,38.0%,44.0%,i,
O=C(OCc1csc(-c2ccccc2)n1)c1ccc(O)cc1,i,-10.2,i,i,i,nt,nt,nt,nt,72.5%,nt,TRPC4 spec 2=i;TRPC4 spec=-9.2%;HEK293 MPD ctr 2-1=i;HEK293 MPD ctr-1=i
CCn1c2c(c(=N)c3c1CCC3)CCC2,i,-7,i,i,i,-234%,i,-39%,40%,36%,i,
COc1cc2c(cc1OC)C(c1ccc(-c3ccccc3Cl)o1)=NCC2,i,-6.18,i,i,i,-190.0%,i,-48.0%,52.0%,40.0%,i,
CCN1C(=O)c2ccccc2S(=O)(=O)c2ccc(C(=O)NCCOC)cc21,i,i,i,i,i,nt,nt,nt,nt,nt,nt,
CCCCOc1ccc(Br)cc1/C(C)=N/NC1=NCCN1,i,-7.3,i,i,i,nt,nt,nt,nt,i,i,TRPC4 spec 2=27%;TRPC4 spec=15%;HEK293 MPD ctr 2-1=233%;HEK293 MPD ctr-1=8.4%
CN(C)c1ccc(C(C(=O)NCC2CCCO2)N(Cc2ccccc2)C(=O)c2snc(C(N)=O)c2N)cc1 (stereo not drawn),i,i,i,i,i,nt,nt,nt,nt,nt,nt,
N#CC(c1ccc(F)cc1)c1ccc(C(=O)c2ccc(F)cc2)cc1 (stereo not drawn),i,-7.4,i,i,i,nt,nt,nt,nt,i,i,TRPC4 spec 2=i;TRPC4 spec=i;HEK293 MPD ctr 2-1=i;HEK293 MPD ctr-1=i
Cc1nc(-c2ccccc2)sc1C(=O)O,i,i,i,i,i,nt,nt,nt,nt,nt,nt,
COCCCNC(=O)CN(CCc1ccccc1)S(=O)(=O)c1ccc(OC)cc1,i,i,i,i,i,nt,nt,nt,nt,nt,nt,
COc1cc(OC)cc(C(=O)NCC(=O)OCc2nc3ccccc3s2)c1,i,i,i,i,i,nt,nt,nt,nt,nt,nt,
O=C(Nc1cccc(Cl)c1N1CCOCC1)c1ccco1,i,i,i,i,i,nt,nt,nt,nt,nt,nt,
CCOC(=O)c1sc(=S)n(-c2ccccc2Cl)c1SC,i,-7.7,i,i,i,nt,nt,nt,nt,i,i,TRPC4 spec 2=i;TRPC4 spec=i;HEK293 MPD ctr 2-1=i;HEK293 MPD ctr-1=i
Cc1c(C)n(C)c2ccc(C(=O)N3CCN(c4ccccc4)CC3)cc12,i,-7.2,i,i,i,i,i,i,i,40%,i,
c1ccc(Nc2nc(NCc3ccco3)c3ccccc3n2)cc1,i,i,i,i,i,nt,nt,nt,nt,nt,nt,
O=C(Nc1cc(C(F)(F)F)ccc1Cl)c1ccncc1,i,i,i,i,i,nt,nt,nt,nt,nt,nt,
N#C/C(=C\c1c(N2CCCCC2)nc2ccccn2c1=O)S(=O)(=O)c1ccccc1,i,-5.3,i,i,i,i,i,-14%,48%,i,i,
CC(C)[C@H](N[C@@H](C)c1ccccc1)c1c(O)ccc2ccccc12,i,i,i,i,i,nt,nt,nt,nt,nt,nt,
CC(Sc1nnc(-c2ccco2)n1C)C(=O)Nc1nccs1 (stereo not drawn),i,i,i,i,i,nt,nt,nt,nt,nt,nt,
CCNC(=O)/C(C#N)=C/c1c(N2CCN(c3ccc(OC)cc3)CC2)nc2c(C)cccn2c1=O,i,i,i,i,i,nt,nt,nt,nt,nt,nt,
CCC(=O)c1ccc(OCC(O)Cn2nc(C)c(Br)c2C)cc1 (stereo not drawn),i,i,i,i,i,nt,nt,nt,nt,nt,nt,
SMILES,TRPC4 block,TRPC6 inh,TRPC4 act,TRPC4 potent,TRPC6 act,HEK293 MPD ctr-2,HEK293 MPD ctr 2-2,TRPC4/MOR mod,TRPC4/MOR inh 2,TRPC6 block conf,TRPC6 act confirm,others
CCOC(=O)C1=C(c2ccccc2)N(C)C(=O)NC1c1ccc(O)c(OC)c1 (stereo not drawn),i,-9.2,i,i,i,nt,nt,nt,nt,i,i,TRPC4 spec 2=i;TRPC4 spec=0.0%;HEK293 MPD ctr 2-1=i;HEK293 MPD ctr-1=0.0%
CC(O)(C#CCN1CCCCC1)c1ccccc1 (stereo not drawn),i,i,i,i,i,nt,nt,nt,nt,nt,nt,
C=CCOc1cccc(C2C(C(=O)c3ccco3)=C(O)C(=O)N2Cc2ccco2)c1 (stereo not drawn),i,i,i,i,i,nt,nt,nt,nt,nt,nt,
CC(=O)c1sc2nsc(SCCN3CCCC3)c2c1N,i,-5.2,i,i,i,232%,i,i,36%,i,nt,
CCOc1ccc(Br)cc1/C=N/O,-6,-5.9,i,i,16,124%,i,22%,i,58%,132%,
COc1cccc(N2CCN(C3CCCC(C)C3)CC2)c1 (stereo not drawn),i,-5.8,i,i,i,184%,i,38%,48%,i,nt,
CCCCCCCNC(=O)C1(CC2CC(c3ccc(Cl)cc3)=NO2)CCNCC1 (stereo not drawn),i,i,i,i,i,nt,nt,nt,nt,nt,nt,
Cc1ccccc1C(=O)Nc1ccc2c(C#N)c3nc4ccccc4nc3n2c1,i,-5.8,i,i,i,i,i,-10%,i,i,i,
CC(C)C(O)(C#CCN1CCCCCC1)c1ccccc1 (stereo not drawn),i,-7.1,i,i,i,nt,nt,nt,nt,61%,nt,TRPC4 spec 2=i;TRPC4 spec=13%;HEK293 MPD ctr 2-1=i;HEK293 MPD ctr-1=11%
